Data on five molecules can be found in ChEMBL document CHEMBL3046144, “Insecticidal and fumigant activities of Cinnamomum cassia bark-derived materials against Mechoris ursulus (Coleoptera: attelabidae)” (2000).

Common to all, as to type: functional
In assay [1] the test system is Attelabidae. Put plainly: Insecticidal activity against Mechoris ursulus assessed as mortality at 2.5 mg/paper at 25 +/- 1 degC measured after 48 hr by filter paper diffusion method. The procedure, abridged:
(§1)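 M. ursulus larvae. Compound in 1 mL acetone applied to a filter paper (50-mm diameter), dried in a hood 2 min, then placed in the bottom of a polyethylene cup with the larvae. Controls got 1 mL acetone. Held at 25 ± 1 °C, 50-60% RH, 16L:8D. Run in triplicate, mean ± SE.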

The subject of assay [2] is Attelabidae. Description: Insecticidal activity against Mechoris ursulus assessed as mortality at 5 mg/paper at 25 +/- 1 degC measured after 48 hr by filter paper diffusion method. The procedure, abridged: as §1
Assay [3] has as its system Attelabidae. Put plainly: Insecticidal activity against Mechoris ursulus assessed as mortality at 1 mg/paper at 25 +/- 1 degC measured after 48 hr by filter paper diffusion method. The procedure, abridged: as §1

Turning to `O=C/C=C/c1ccccc1` [CINNAMALDEHYDE], the mortality amounted to 100% in the assay with Attelabidae [1], 100% in the assay with Attelabidae [2] and 83.3% with Attelabidae [3].

Turning to `C=CCc1ccc(O)c(OC)c1` [EUGENOL], the results for the mortality in the assay with Attelabidae [1], in the assay on Attelabidae [2] and in the assay on Attelabidae [3] were 90%, 100% and 66.7%, respectively.

For the molecule `O=C(O)/C=C/c1ccccc1` [CINNAMIC ACID], the mortality is listed as 73.3% in the assay on Attelabidae [1], 86.7% with Attelabidae [2] and 53.3% in the assay with Attelabidae [3].

Turning to `O=Cc1ccccc1O` [SALICYLADEHYDE], the mortality with Attelabidae [1] turned out to be 88.9%; in the assay on Attelabidae [2], 100%; in the assay with Attelabidae [3], 74.4%.

For the molecule `OC/C=C/c1ccccc1` [CINNAMIC ALCOHOL], the mortality in the assay with Attelabidae [2] was 50%.

Broadly, the mortality is the percentage killed.
